Measured values taken from publication PMC9401513 (Clinical Cancer Research, 2021).
Entries after “also recorded” stand apart in the source; their conditions may differ.

Experiments:
Format in all cases: in vivo, human
[1] = test system: patients with advanced solid tumors; test: Adverse events graded by NCI-CTCAE v4.03 in phase I patients; details: every 3 weeks, N = 112
In short: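 Test compound was given by IV infusion over about 60 min every 3 weeks in sequential dose-escalation cohorts to adults with advanced solid tumors (ECOG 0–1). Adverse events were graded by NCI-CTCAE v4.03 over all cycles and tabulated as treatment-related by dose level. G-CSF was permitted after cycle 1. Antiemetics and corticosteroids were given at the physician's discretion.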

[2] = Clinical pharmacokinetics; details: for systemic exposure (AUCtau, Cmax) versus dose: 0.2 to 3.7 mg/kg every 3 weeks dose levels of PF-06647020; for Cmax: ADC, Cycle 1 single dose, geometric mean (geometric % CV)
[3] = test system: patients with advanced solid tumors; test: Dose-limiting toxicity, MTD and RP2D determination
In short: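 Dose escalation followed the modified toxicity probability interval method. Target DLT rate was 25%, with an acceptable interval of 20–30%, a beta(0.75, 0.65) prior and a 0.975 exclusion threshold. DLTs were treatment-related events in cycle 1, monitored over 28 days: grade 4 neutropenia >7 days, grade ≥3 nonhematologic nonhepatic toxicity, or >2-week cycle delay. MTD was the highest dose with DLT rate <0.30 in ≥9 evaluable patients. Dosing was IV every 3 weeks (0.2–3.7 mg/kg) or every 2 weeks (2.1, 2.8, 3.2 mg/kg).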

B1: cofetuzumab pelidotin (conjugate, chains of the INN, looked up)
VH: QVQLVQSGPEVKKPGASVKVSCKASGYTFTDYAVHWVRQAPGKRLEWIGVISTYNDYTYNNQDFKGRVTMTRDTSASTAYMELSRLRSEDTAVYYCARGNSYFYALDYWGQGTSVTVSS
VL: EIVLTQSPATLSLSPGERATLSCRASESVDSYGKSFMHWYQQKPGQAPRLLIYRASNLESGIPARFSGSGSGTDFTLTISSLEPEDFAVYYCQQSNEDPWTFGGGTKLEIK
modifications: auristatin-0101 payload, vc linker
[1]; mostly disease progression
  patients died on study: 15.2%
[1]; all cycles
  TRAE Alopecia, Grade 1: 13 (11.6) n (%)
  TRAE Alopecia, Grade 2: 33 (29.5) n (%)
  TRAE Alopecia, Grade 3: 0 n (%)
  TRAE Alopecia, Grade 4: 0 n (%)
  TRAE Alopecia, Total: 46 (41.1) n (%)
  TRAE Arthralgia, Grade 1: 16 (14.3) n (%)
  TRAE Arthralgia, Grade 2: 2 (1.8) n (%)
  TRAE Arthralgia, Grade 3: 1 (0.9) n (%)
  TRAE Arthralgia, Grade 4: 0 n (%)
  TRAE Arthralgia, Total: 19 (17.0) n (%)
  TRAE Decreased appetite, Grade 1: 11 (9.8) n (%)
  TRAE Decreased appetite, Grade 2: 7 (6.3) n (%)
  TRAE Decreased appetite, Grade 3: 0 n (%)
  TRAE Decreased appetite, Grade 4: 0 n (%)
  TRAE Decreased appetite, Total: 18 (16.1) n (%)
  TRAE Diarrhea, Grade 1: 8 (7.1) n (%)
  TRAE Diarrhea, Grade 2: 8 (7.1) n (%)
  TRAE Diarrhea, Grade 3: 1 (0.9) n (%)
  TRAE Diarrhea, Grade 4: 0 n (%)
  TRAE Diarrhea, Total: 17 (15.2) n (%)
  TRAE Fatigue, Grade 1: 19 (17.0) n (%)
  TRAE Fatigue, Grade 2: 19 (17.0) n (%)
  TRAE Fatigue, Grade 3: 3 (2.7) n (%)
  TRAE Fatigue, Grade 4: 0 n (%)
  TRAE Fatigue, Total: 41 (36.6) n (%)
  TRAE Headache, Grade 1: 13 (11.6) n (%)
  TRAE Headache, Grade 2: 19 (17.0) n (%)
  TRAE Headache, Grade 3: 5 (4.5) n (%)
  TRAE Headache, Grade 4: 0 n (%)
  TRAE Headache, Total: 37 (33.0) n (%)
  TRAE Myalgia, Grade 1: 11 (9.8) n (%)
  TRAE Myalgia, Grade 2: 3 (2.7) n (%)
  TRAE Myalgia, Grade 3: 1 (0.9) n (%)
  TRAE Myalgia, Grade 4: 0 n (%)
  TRAE Myalgia, Total: 15 (13.4) n (%)
  TRAE Nausea, Grade 1: 28 (25.0) n (%)
  TRAE Nausea, Grade 2: 21 (18.8) n (%)
  TRAE Nausea, Grade 3: 1 (0.9) n (%)
  TRAE Nausea, Grade 4: 0 n (%)
  TRAE Nausea, Total: 50 (44.6) n (%)
  TRAE Neutropenia, Grade 1: 0 n (%)
  TRAE Neutropenia, Grade 2: 4 (3.6) n (%)
  TRAE Neutropenia, Grade 3: 17 (15.2) n (%)
  TRAE Neutropenia, Grade 4: 11 (9.8) n (%)
  TRAE Neutropenia, Total: 32 (28.6) n (%)
  TRAE Peripheral sensory neuropathy, Grade 1: 7 (6.3) n (%)
  TRAE Peripheral sensory neuropathy, Grade 2: 7 (6.3) n (%)
  TRAE Peripheral sensory neuropathy, Grade 3: 0 n (%)
  TRAE Peripheral sensory neuropathy, Grade 4: 0 n (%)
  TRAE Peripheral sensory neuropathy, Total: 14 (12.5) n (%)
  TRAE Vomiting, Grade 1: 10 (8.9) n (%)
  TRAE Vomiting, Grade 2: 14 (12.5) n (%)
  TRAE Vomiting, Grade 3: 4 (3.6) n (%)
  TRAE Vomiting, Grade 4: 0 n (%)
  TRAE Vomiting, Total: 28 (25.0) n (%)
[2]; 2.8 mg/kg every 3 weeks
  AUC ratio between ADC and total antibody: approximately 0.9
[2]
  systemic exposure (AUCtau, Cmax) versus dose: generally increased in a dose-related manner
[2]; listed as ADC
  systemic exposure (AUCtau, Cmax) versus dose: generally increased in a dose-proportional manner
[2]; 2.8 mg/kg Q2W IV
  Cmax: 99.7 µg/mL
[2]; 2.8 mg/kg Q3W IV
  Cmax: 79.8 µg/mL
[3]; 2.8 mg/kg every 2 weeks, n = 10
  DLT observed: grade 3 neutropenic infection in 1 patient
[3]; 3.2 mg/kg every 2 weeks, n = 12
  DLT observed: grade 3 abdominal pain in 2 patients
[3]; 3.7 mg/kg every 3 weeks (highest dose), n = 6, two DLTs
  DLTs reported: grade 3 headache and fatigue; also recorded: grade 3 headache and grade 3 fatigue
[3]; 3.7 mg/kg every 3 weeks, n = 6
  DLT rate: 33%
[3]; every 2 weeks regimen, dose levels 2.1-3.2 mg/kg
  MTD: not reached
[3]; every 3 weeks
  MTD (estimated as protocol specified): 2.8 mg/kg
  RP2D (recommended phase II dose): 2.8 mg/kg
